A value given as a limit tells only on which side of the number the result lay.

Test system in one series: not listed separately
Description: Hypoxia cytotoxicity ratio (dose in air / hypoxia giving 99% of cell killing). In a few lines:
(§1)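 V-79 Chinese hamster lung fibroblasts in stirred suspension (2 × 10⁴ cells/mL, EMEM + 10% FBS, 10 mM HEPES), gassed for air or hypoxia; drug in DMSO added 30 min after gassing began, two flasks per dose, 2 h exposure. Cells cloned 7 days at 37 °C, crystal violet stain, colonies >64 cells counted; survival = PE treated/PE control. Dose-response curves from ≥3 experiments.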
As to `N#Cc1c(N)[n+]([O-])c2cc(C(F)(F)F)ccc2[n+]1[O-]`, the Selectivity amounted to 75.

Regarding `N#Cc1c(N)[n+]([O-])c2cc(Cl)ccc2[n+]1[O-]`, the Selectivity is on record as 150.

In the case of `N#Cc1c(N)[n+]([O-])c2cc(F)c(F)cc2[n+]1[O-]`, the Selectivity was below 10.

Consider `N#Cc1c(N)[n+]([O-])c2cc(-c3ccc([N+](=O)[O-])cc3)ccc2[n+]1[O-]`, for which the Selectivity was 15.

For the molecule `N#Cc1c(N)[n+]([O-])c2ccccc2[n+]1[O-]`, the Selectivity was 80.

`N#Cc1c(N)[n+]([O-])c2cc(Cl)c(F)cc2[n+]1[O-]`: the Selectivity amounted to 10.

Turning to `N#Cc1c(N)[n+]([O-])c2cc(F)ccc2[n+]1[O-]`, the Selectivity came to 100.

Consider `COc1cc2c(cc1Cl)[n+]([O-])c(C#N)c(N)[n+]2[O-]`, for which the Selectivity was below 10.

Turning to `N#Cc1ccc2c(c1)[n+]([O-])c(N)c(C#N)[n+]2[O-]`, the Selectivity is given as 50.

As for `COc1ccc2c(c1)[n+]([O-])c(N)c(C#N)[n+]2[O-]`, the Selectivity is given as above 10.

Turning to `N#Cc1c(N)[n+]([O-])c2cc(Cl)c(Cl)cc2[n+]1[O-]`, the Selectivity is 80.

Regarding `Nc1n[n+]([O-])c2ccccc2[n+]1[O-]` [TIRAPAZAMINE], the Selectivity came to 75.

A further series deals with V79. Nature of the series: The compound was tested for potency by measuring the concentration (umolar) that gives 1% clonogenic cell survival in hypoxia. In kind it is functional, Cricetulus griseus. In a few lines: as §1
Turning to `N#Cc1c(N)[n+]([O-])c2cc(C(F)(F)F)ccc2[n+]1[O-]`, the Potency is 7 µM.

In turn, `N#Cc1c(N)[n+]([O-])c2cc(Cl)ccc2[n+]1[O-]` registered a Potency of 9 µM.

Molecule `N#Cc1c(N)[n+]([O-])c2cc(F)c(F)cc2[n+]1[O-]` yielded a Potency of 1 µM.

For the molecule `N#Cc1c(N)[n+]([O-])c2cc(-c3ccc([N+](=O)[O-])cc3)ccc2[n+]1[O-]`, the Potency was 4 µM.

Molecule `N#Cc1c(N)[n+]([O-])c2ccccc2[n+]1[O-]` showed a Potency of 30 µM.

As for `N#Cc1c(N)[n+]([O-])c2cc(Cl)c(F)cc2[n+]1[O-]`, the Potency was 2 µM.

As to `N#Cc1c(N)[n+]([O-])c2cc(F)ccc2[n+]1[O-]`, the Potency was found to be 15 µM.

In the case of `COc1cc2c(cc1Cl)[n+]([O-])c(C#N)c(N)[n+]2[O-]`, the Potency stood at 10 µM.

`N#Cc1ccc2c(c1)[n+]([O-])c(N)c(C#N)[n+]2[O-]` had a Potency of 11 µM.

`COc1ccc2c(c1)[n+]([O-])c(N)c(C#N)[n+]2[O-]` yielded a Potency of 30 µM.

Molecule `N#Cc1c(N)[n+]([O-])c2cc(Cl)c(Cl)cc2[n+]1[O-]` returned a Potency of 1 µM.

As to `Nc1n[n+]([O-])c2ccccc2[n+]1[O-]` [TIRAPAZAMINE], the Potency came to 30 µM.

Source of the values: ChEMBL document CHEMBL1128366, “Hypoxia-selective agents derived from quinoxaline 1,4-di-N-oxides” (J Med Chem, 1995).
